What was measured:
[1] = target: T1, Adenosine receptor A1 (Homo sapiens) (UniProt P30542); assay: Allosteric enhancement of human adenosine A1 receptor expressed in CHO FlpIn cells assessed as potentiation of N(6)-(R-phenylisopropyl)adenosine-induced ERK1/2 phosphorylation at 3 uM relative to N(6)-(R-phenylisopropyl)adenosine; type: cell-based
T1 sequence (whole entry): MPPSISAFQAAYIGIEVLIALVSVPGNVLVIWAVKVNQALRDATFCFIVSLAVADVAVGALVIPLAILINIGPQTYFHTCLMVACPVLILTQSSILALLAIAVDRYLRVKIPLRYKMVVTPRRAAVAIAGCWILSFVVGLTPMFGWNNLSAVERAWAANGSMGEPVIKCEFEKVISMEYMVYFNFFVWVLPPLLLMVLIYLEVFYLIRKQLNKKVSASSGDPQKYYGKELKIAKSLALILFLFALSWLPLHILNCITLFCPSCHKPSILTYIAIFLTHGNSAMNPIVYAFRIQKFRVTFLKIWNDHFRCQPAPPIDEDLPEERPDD

[2] = target: T1, Adenosine receptor A1 (Homo sapiens); assay: Allosteric enhancement of human adenosine A1 receptor expressed in CHO FlpIn cells assessed as potentiation of N(6)-(R-phenylisopropyl)adenosine-induced ERK1/2 phosphorylation at 10 uM relative to N(6)-(R-phenylisopropyl)adenosine; type: cell-based
Adenosine receptor A1 = target: T2, Adenosine receptor A1 (Homo sapiens, UniProt P30542); assay: Antagonist activity at human adenosine A1 receptor expressed in CHO FlpIn cells assessed as inhibition of N(6)-(R-phenylisopropyl)adenosine-induced ERK1/2 phosphorylation; type: functional, cell-based; details: read-out: pA2 (converted)
T2 sequence (P30542 whole entry): T1 sequence (whole entry)
Method in brief: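 Human A1AR FlpIn-CHO cells were pretreated with 1 U/mL adenosine deaminase for 30 min, then with test ligand over a concentration range for 30 min at 37 °C. R-PIA was then added for 5 min stimulation. Lysates were assayed for phospho-ERK1/2 by AlphaScreen SureFire. Response was expressed as percent of the 6 min 3% FBS response. Three experiments in triplicate, mean ± SEM. Curves were fitted globally to a competitive or allosteric model.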

[3] = target: T1, Adenosine receptor A1 (Homo sapiens); assay: Allosteric enhancement of human adenosine A1 receptor expressed in CHO FlpIn cells assessed as increase of ERK1/2 phosphorylation at 3 to 10 uM relative to N(6)-(R-phenylisopropyl)adenosine; type: cell-based
[4] = target: T3, Adenosine receptor A1 (Rattus norvegicus) (UniProt P25099); assay: Allosteric enhancement of human adenosine A1 receptor in rat brain membranes assessed as increase of [3H]N6-cyclohexyladenosine binding at 100 uM relative to control; type: cell membranes
T3 sequence (whole entry): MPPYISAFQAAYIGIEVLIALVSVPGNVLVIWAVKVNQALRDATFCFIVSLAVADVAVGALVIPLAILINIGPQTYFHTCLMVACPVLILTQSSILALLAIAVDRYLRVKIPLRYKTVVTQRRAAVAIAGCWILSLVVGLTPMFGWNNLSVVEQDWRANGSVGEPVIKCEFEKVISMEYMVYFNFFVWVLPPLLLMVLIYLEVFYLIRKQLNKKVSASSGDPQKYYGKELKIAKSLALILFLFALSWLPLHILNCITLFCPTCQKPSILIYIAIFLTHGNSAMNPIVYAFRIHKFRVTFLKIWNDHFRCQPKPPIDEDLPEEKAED

Row | Structure (SMILES) | Activity [1] [%] | Activity [2] [%] | Kb (Adenosine receptor A1) [nM] | Activity [3] [%] | Activity [4] [%]
1 | Nc1sc(-c2ccccc2)cc1C(=O)c1ccccc1 | 12 | 1 | 209 | 5 | 
2 | Nc1sc(-c2ccc(C(=O)O)cc2)cc1C(=O)c1ccc(Cl)cc1 | 27 | 29 |  | 5 | 
3 | CN(C)c1ccc(-c2cc(C(=O)c3ccc(Cl)cc3)c(N)s2)cc1 | 56 | 41 |  | 5 | 
4 | COc1ccc(-c2sc(N)c3c2-c2ccccc2C3=O)cc1 | 37 | 18 |  | 5 | 
5 | CN(C)c1ccc(-c2sc(N)c3c2-c2ccccc2C3=O)cc1 | 48 | 32 |  | 5 | 
6 | Nc1sc(-c2cncnc2)c2c1C(=O)c1ccccc1-2 | 19 | 7 | 646 | 5 | 
7 | Nc1sc2c(c1C(=O)c1ccc(Cl)cc1)-c1cccc(C(F)(F)F)c1C2 | 65 | 73 |  | 5 | 
8 | Nc1cccc2c1C(=O)c1ccccc1-2 |  |  |  |  | 122
9 | Nc1sc(-c2ccc(C(=O)O)cc2)c2c1C(=O)c1ccccc1-2 | 19 | 7 |  | 5 | 
10 | Nc1sccc1C(=O)c1ccc(Cl)cc1 | 50 | 40 |  | 5 | 
11 | Nc1scc2c1C(=O)c1c(Cl)cccc1-2 | 45 | 38 |  | 5 | 
12 | Nc1sc2c(c1C(=O)c1ccccc1)-c1cccc(C(F)(F)F)c1C2 | 56 | 49 |  | 5 | 
13 | Nc1sc(-c2cncnc2)cc1C(=O)c1ccc(Cl)cc1 | 7 | 4 | 145 | 5 | 
14 | Nc1sc(-c2ccncc2)c2c1C(=O)c1ccccc1-2 | 28 | 17 |  | 5 | 
15 | Nc1sccc1C(=O)c1ccccc1 | 48 | 30 |  | 5 | 59
16 | Nc1sc(-c2ccc(C(=O)O)cc2)cc1C(=O)c1ccccc1 | 51 | 27 |  | 5 | 

Row | Structure (SMILES) | Activity [1] [%] | Activity [2] [%] | Kb (Adenosine receptor A1) [nM] | Activity [3] [%] | Activity [4] [%]
17 | Nc1sc(-c2ccncc2)cc1C(=O)c1ccc(Cl)cc1 | 44 | 17 |  | 5 | 
18 | Nc1sc2c(c1C(=O)c1ccccc1)-c1cc(C(F)(F)F)ccc1C2 | 52 | 38 |  | 5 | 
19 | CN(C)c1ccc(-c2cc(C(=O)c3ccccc3)c(N)s2)cc1 | 50 | 29 |  | 5 | 
20 | Nc1sc2c(c1C(=O)c1ccccc1)-c1ccccc1C2 | 23 | 9 |  | 5 | 
21 | Nc1sc(-c2ccncc2)cc1C(=O)c1ccccc1 | 23 | 17 |  | 5 | 
22 | Nc1scc2c1C(=O)c1ccc(Cl)cc1-2 | 56 | 29 |  | 20 | 
23 | Nc1sc2c(c1C(=O)c1ccc(Cl)cc1)-c1cc(C(F)(F)F)ccc1C2 | 62 | 73 |  | 5 | 
24 | Nc1ccccc1C(=O)c1ccccc1 |  |  |  |  | 34
25 | COc1ccc(-c2cc(C(=O)c3ccccc3)c(N)s2)cc1 | 31 | 14 |  | 5 | 
26 | COc1ccc(-c2cc(C(=O)c3ccc(Cl)cc3)c(N)s2)cc1 | 51 | 29 |  | 5 | 
27 | Nc1sc2c(c1C(=O)c1ccc(Cl)cc1)-c1ccccc1C2 | 81 | 84 |  | 20 | 
28 | Nc1scc2c1C(=O)c1ccccc1-2 | 45 | 27 |  | 5 | 
29 | Nc1sc(-c2cncnc2)cc1C(=O)c1ccccc1 | 18 | 2 |  | 5 | 
30 | Nc1sc(-c2ccccc2)c2c1C(=O)c1ccccc1-2 | 19 | 3 |  | 5 | 
31 | Nc1sc(-c2ccccc2)cc1C(=O)c1ccc(Cl)cc1 | 46 | 16 |  | 5 | 

— ChEMBL document CHEMBL1240531, “Effects of conformational restriction of 2-amino-3-benzoylthiophenes on A(1) adenosine receptor modulation” (J Med Chem, 2010)
